Results from ChEMBL document CHEMBL1139690, “Comparison between two classes of selective EP(3) antagonists and their biological activities” (Bioorg Med Chem Lett, 2006).
pKi: −log10 of the molar value.

Legend:
[1] = molecular target: T1, Prostaglandin E2 receptor EP3 subtype (Homo sapiens, UniProt P43115); assay: Binding affinity to EP3 receptor
T1 sequence (P43115 whole entry): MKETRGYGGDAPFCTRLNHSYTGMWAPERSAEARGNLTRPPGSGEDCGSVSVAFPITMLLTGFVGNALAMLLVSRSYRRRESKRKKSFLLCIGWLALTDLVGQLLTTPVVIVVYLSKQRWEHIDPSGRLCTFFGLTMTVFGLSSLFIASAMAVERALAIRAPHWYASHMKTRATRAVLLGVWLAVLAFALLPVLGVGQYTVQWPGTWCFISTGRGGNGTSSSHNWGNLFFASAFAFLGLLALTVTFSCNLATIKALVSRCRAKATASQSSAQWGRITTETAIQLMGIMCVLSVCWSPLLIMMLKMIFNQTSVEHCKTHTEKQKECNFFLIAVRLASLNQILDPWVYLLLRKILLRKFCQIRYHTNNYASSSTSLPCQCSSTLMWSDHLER

[2] = molecular target: T2, Prostaglandin E2 receptor EP1 subtype (Homo sapiens, UniProt P34995); assay: Binding affinity to EP1 receptor
T2 sequence (P34995 whole entry): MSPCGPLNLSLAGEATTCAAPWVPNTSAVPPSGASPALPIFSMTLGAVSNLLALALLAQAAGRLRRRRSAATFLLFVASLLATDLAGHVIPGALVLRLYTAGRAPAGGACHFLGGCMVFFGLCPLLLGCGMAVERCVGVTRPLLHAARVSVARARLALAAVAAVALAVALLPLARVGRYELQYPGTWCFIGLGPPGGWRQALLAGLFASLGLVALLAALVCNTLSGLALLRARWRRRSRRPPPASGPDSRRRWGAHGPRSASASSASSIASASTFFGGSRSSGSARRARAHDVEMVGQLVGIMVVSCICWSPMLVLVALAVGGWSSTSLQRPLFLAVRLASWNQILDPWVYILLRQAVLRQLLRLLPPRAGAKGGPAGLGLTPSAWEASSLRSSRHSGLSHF

[3] = molecular target: Prostaglandin E2 receptor EP4 subtype (Homo sapiens, UniProt P35408); assay: Binding affinity to EP4 receptor
[4] = molecular target: Prostaglandin E2 receptor EP2 subtype (Homo sapiens, UniProt P43116); assay: Binding affinity to EP2 receptor
[5] = molecular target: T1, Prostaglandin E2 receptor EP3 subtype; assay: Binding affinity to EP3 receptor in presence of HSA
Rattus norvegicus [6] = assay: Concentration in carrageenan-induced hyperalgesic rat at 10 mg/kg, po, 1 hr postdose; type: functional
Outline: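 Young 100 g rats from the hyperalgesia model given 10 mg/kg po in 0.5% methocel as sodium salts; plasma concentration measured 1 h post-dosing, at the time hyperalgesia was assessed.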

Prostacyclin receptor = Prostacyclin receptor (Homo sapiens, UniProt P43119); assay: Binding affinity to IP receptor
Thromboxane A2 receptor = molecular target: T3, Thromboxane A2 receptor (Homo sapiens, UniProt P21731); assay: Binding affinity to TP receptor
T3 sequence (P21731 whole entry): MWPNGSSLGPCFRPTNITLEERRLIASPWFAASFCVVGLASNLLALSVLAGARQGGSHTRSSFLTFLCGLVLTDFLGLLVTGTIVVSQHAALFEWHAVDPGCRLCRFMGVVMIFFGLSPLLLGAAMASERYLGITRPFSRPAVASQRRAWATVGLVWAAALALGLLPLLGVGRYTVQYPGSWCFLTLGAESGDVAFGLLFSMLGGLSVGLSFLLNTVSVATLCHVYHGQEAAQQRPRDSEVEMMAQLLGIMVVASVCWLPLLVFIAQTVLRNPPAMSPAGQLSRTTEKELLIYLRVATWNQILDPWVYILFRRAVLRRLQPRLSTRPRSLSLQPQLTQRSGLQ

[7] = molecular target: Prostaglandin F2-alpha receptor (Homo sapiens, UniProt P43088); assay: Binding affinity to FP receptor
Rattus norvegicus [8] = assay: Effect on carrageenan-induced paw hyperalgesia in po dosed rat; type: functional
[9] = molecular target: T4, Prostaglandin D2 receptor (Homo sapiens, UniProt Q13258); assay: Binding affinity to DP receptor
T4 sequence (Q13258 whole entry): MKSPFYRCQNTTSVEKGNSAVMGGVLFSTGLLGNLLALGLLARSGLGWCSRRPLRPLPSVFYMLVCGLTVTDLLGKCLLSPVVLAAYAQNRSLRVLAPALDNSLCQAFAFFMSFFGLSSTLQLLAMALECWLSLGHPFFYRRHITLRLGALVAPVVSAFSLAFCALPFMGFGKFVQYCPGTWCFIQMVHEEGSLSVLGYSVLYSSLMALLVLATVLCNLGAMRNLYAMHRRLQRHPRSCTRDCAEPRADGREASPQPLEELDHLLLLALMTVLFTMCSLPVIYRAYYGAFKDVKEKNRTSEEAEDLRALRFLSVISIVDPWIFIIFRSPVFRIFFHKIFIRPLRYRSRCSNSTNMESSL

[10] = Cmax in Sprague-Dawley rat at 10 mg/kg, po and 5 mg/kg, iv after 30 mins; type: ADME, organism-based; conditions: in vivo
[11] = Bioavailability in Sprague-Dawley rat at 10 mg/kg, po and 5 mg/kg, iv; type: ADME, organism-based; conditions: in vivo
[12] = Stability in rat hepatocytes after 3 hrs; type: ADME, cell-based, Hepatocyte; conditions: read-out: Stability
Outline: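 Incubation with rat hepatocytes for 3 h; percentage of parent compound recovered intact.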

[13] = molecular target: T5, Prostaglandin E2 receptor EP3 subtype (Homo sapiens) (UniProt P43115); assay: Antagonistic activity at EP3 receptor assessed as inhibition of cAMP production in HEK EBNA cells; type: functional, cell-based; conditions: HEK293-EBNA, filed as antagonist
T5 sequence (whole entry): T1 sequence (P43115 whole entry)

Rattus norvegicus [14] = assay: Antiinflammatory activity against carrageenan-induced paw edema in po dosed rat; type: functional
[15] = Clearance in Sprague-Dawley rat at 10 mg/kg, po and 5 mg/kg, iv; type: ADME, organism-based; conditions: in vivo
[16] = Half life in Sprague-Dawley rat at 10 mg/kg, po and 5 mg/kg, iv; type: ADME, organism-based; conditions: in vivo

Sequence of Prostaglandin E2 receptor EP2 subtype (P43116 whole entry): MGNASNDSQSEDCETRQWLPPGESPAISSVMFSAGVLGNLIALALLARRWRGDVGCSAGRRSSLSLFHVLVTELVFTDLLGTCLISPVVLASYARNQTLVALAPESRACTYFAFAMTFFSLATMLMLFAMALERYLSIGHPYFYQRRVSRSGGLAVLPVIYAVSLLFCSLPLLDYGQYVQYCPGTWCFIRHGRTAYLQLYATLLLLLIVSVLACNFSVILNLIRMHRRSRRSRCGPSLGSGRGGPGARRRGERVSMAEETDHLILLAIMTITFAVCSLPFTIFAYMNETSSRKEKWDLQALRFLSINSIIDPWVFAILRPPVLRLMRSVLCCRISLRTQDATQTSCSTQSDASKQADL
Sequence of Prostaglandin E2 receptor EP4 subtype (P35408 whole entry): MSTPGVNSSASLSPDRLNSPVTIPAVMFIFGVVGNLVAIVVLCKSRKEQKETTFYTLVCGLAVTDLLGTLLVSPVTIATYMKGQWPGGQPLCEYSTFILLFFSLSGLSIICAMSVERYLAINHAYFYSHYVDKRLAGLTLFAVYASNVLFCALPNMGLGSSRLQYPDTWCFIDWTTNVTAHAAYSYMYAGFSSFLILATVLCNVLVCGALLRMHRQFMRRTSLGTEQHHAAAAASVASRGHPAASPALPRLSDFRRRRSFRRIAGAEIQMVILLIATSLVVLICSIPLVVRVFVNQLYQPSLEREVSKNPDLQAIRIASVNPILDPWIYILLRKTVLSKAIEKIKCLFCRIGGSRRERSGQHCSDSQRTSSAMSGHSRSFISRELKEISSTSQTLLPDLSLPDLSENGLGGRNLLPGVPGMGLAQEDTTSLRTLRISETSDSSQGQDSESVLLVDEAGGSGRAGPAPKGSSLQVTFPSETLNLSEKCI
Sequence of Prostacyclin receptor (P43119 whole entry): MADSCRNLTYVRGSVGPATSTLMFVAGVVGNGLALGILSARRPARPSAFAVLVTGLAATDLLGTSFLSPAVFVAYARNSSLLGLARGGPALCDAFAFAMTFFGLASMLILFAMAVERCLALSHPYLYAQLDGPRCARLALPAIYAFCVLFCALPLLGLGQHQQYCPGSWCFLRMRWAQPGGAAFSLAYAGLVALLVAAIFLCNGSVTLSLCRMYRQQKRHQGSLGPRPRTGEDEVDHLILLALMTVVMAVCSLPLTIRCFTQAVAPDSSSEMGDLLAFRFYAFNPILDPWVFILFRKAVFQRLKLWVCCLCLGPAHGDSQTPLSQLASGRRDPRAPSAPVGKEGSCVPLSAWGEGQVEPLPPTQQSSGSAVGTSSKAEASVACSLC
Sequence of Prostaglandin F2-alpha receptor (P43088 whole entry): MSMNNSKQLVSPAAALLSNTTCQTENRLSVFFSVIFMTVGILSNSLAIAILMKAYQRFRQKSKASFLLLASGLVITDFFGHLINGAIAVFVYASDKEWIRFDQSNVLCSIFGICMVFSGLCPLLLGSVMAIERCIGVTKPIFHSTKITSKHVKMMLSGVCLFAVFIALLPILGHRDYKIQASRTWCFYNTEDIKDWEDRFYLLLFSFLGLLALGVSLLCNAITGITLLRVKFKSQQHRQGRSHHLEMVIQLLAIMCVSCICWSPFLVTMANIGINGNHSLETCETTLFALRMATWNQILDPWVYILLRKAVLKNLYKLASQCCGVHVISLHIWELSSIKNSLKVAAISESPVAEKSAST

COc1ccc(C/C=C/c2ccccc2/C=C/C(=O)NS(=O)(=O)c2cccs2)cc1
Ki [1]: 2.4 nM (antagonist) | Ki [2]: 2600 nM (antagonist) | Ki [3]: 1000 nM (antagonist) | Ki [4]: 6500 nM (antagonist)

O=C(/C=C/c1ccccc1/C=C/Cc1ccccc1)NS(=O)(=O)c1cccs1
Ki [1]: 5 nM (antagonist) | Ki [2]: 8500 nM (antagonist) | Ki [3]: 1500 nM (antagonist) | Ki [4]: 8000 nM (antagonist)

O=C(O)/C=C/c1ccccc1Cc1ccc2ccccc2c1
Ki [5]: 400 nM (antagonist) | Ki [1]: 47 nM (antagonist) | pKi [2]: < 4.00 | pKi [3]: 4.89 | Activity (Rattus norvegicus [6]): 5.4 µM | pKi (Prostacyclin receptor): < 6.30 | pKi (Thromboxane A2 receptor): < 6.30 | pKi [7]: < 6.30 | ED50 (Rattus norvegicus [8]): 30 mg/kg | pKi [9]: < 6.30

COc1cc(C/C=C/c2ccccc2/C=C/C(=O)NS(=O)(=O)c2cccs2)ccc1OCc1ccccc1
Ki [1]: 1.6 nM (antagonist) | Ki [2]: 1500 nM (antagonist) | Ki [3]: 840 nM (antagonist) | Ki [4]: 8700 nM (antagonist)

Cc1ccc(OCc2ccccc2)c(C/C=C/c2ccccc2/C=C/C(=O)NS(=O)(=O)c2cccs2)c1
Ki [1]: 10 nM (antagonist) | Ki [2]: 2300 nM (antagonist) | Ki [3]: 960 nM (antagonist) | Ki [4]: 2100 nM (antagonist)

COc1cc(/C=C/Cc2ccccc2/C=C/C(=O)O)ccc1OCc1ccccc1
Ki [1]: 8 nM (antagonist) | pKi [2]: < 4.70 | Ki [3]: 610 nM (antagonist) | Ki [4]: 750 nM (antagonist)

Cc1ccc(OCc2ccccc2)c(CCCc2ccccc2CCC(=O)NS(=O)(=O)c2cccs2)c1
Ki [1]: 56 nM (antagonist) | Ki [2]: 6700 nM (antagonist) | Ki [3]: 1000 nM (antagonist) | Ki [4]: 1600 nM (antagonist)

Cc1ccc(OCc2ccccc2)c(C/C=C/c2ccccc2/C=C/C(=O)O)c1
Ki [1]: 9 nM (antagonist) | pKi [2]: 4.72 | Cmax [10]: 22 µM | bioavailability [11]: 97% | Ki [3]: 2000 nM (antagonist) | remaining at 3 h [12]: 8% | Activity (Rattus norvegicus [6]): 0.24 µM | Ki [4]: 860 nM (antagonist) | Kb [13]: 32 nM | pKi (Prostacyclin receptor): < 6.30 | ED50 (Rattus norvegicus [14]): 0.9 mg/kg | clearance [15]: 10 mL/min | pKi (Thromboxane A2 receptor): < 6.30 | half-life [16]: 2 h | pKi [7]: < 6.30 | ED50 (Rattus norvegicus [8]): 20 mg/kg | pKi [9]: < 6.30

COc1ccc(/C=C/Cc2ccccc2/C=C/C(=O)NS(=O)(=O)c2cccs2)cc1
Ki [1]: 2.4 nM (antagonist) | Ki [2]: 2600 nM (antagonist) | Ki [3]: 1000 nM (antagonist) | Ki [4]: 6500 nM (antagonist)

Cc1ccc(OCc2ccccc2)c(CCCc2ccccc2CCC(=O)O)c1
Ki [1]: 65 nM (antagonist) | pKi [2]: 4.64 | Ki [3]: 440 nM (antagonist) | Ki [4]: 940 nM (antagonist)

COc1cc(/C=C/Cc2ccccc2/C=C/C(=O)NS(=O)(=O)c2cccs2)ccc1OCc1ccccc1
Ki [1]: 1.6 nM (antagonist) | Ki [2]: 1500 nM (antagonist) | Ki [3]: 840 nM (antagonist) | Ki [4]: 8700 nM (antagonist)

O=C(/C=C/c1ccccc1Cc1ccc2cc(OCc3ccccc3)ccc2c1)NS(=O)(=O)c1cccs1
Ki [5]: 2.4 nM (antagonist) | Ki [1]: 0.6 nM (antagonist) | Ki [2]: 3200 nM (antagonist) | Ki [3]: 1100 nM (antagonist) | Ki [4]: 8000 nM (antagonist)

O=C(/C=C/c1ccccc1C/C=C/c1ccccc1)NS(=O)(=O)c1cccs1
Ki [1]: 5 nM (antagonist) | Ki [2]: 8500 nM (antagonist) | Ki [3]: 1500 nM (antagonist) | Ki [4]: 8000 nM (antagonist)

O=C(O)/C=C/c1ccccc1C/C=C/c1ccccc1
Ki [1]: 100 nM (antagonist) | pKi [2]: < 4.00 | Ki [3]: 4400 nM (antagonist) | Ki [4]: 1400 nM (antagonist)

Cc1ccc(OCc2ccccc2)c(/C=C/Cc2ccccc2/C=C/C(=O)NS(=O)(=O)c2cccs2)c1
Ki [1]: 10 nM (antagonist) | Ki [2]: 2300 nM (antagonist) | Ki [3]: 960 nM (antagonist) | Ki [4]: 2100 nM (antagonist)

Cc1ccc(OCc2c(Cl)cccc2Cl)c(/C=C/Cc2ccccc2/C=C/C(=O)O)c1
Ki [1]: 3 nM (antagonist) | Ki [2]: 6700 nM (antagonist) | Cmax [10]: 25 µM | bioavailability [11]: 74% | Ki [3]: 620 nM (antagonist) | Activity (Rattus norvegicus [6]): 2.5 µM | Ki [4]: 5400 nM (antagonist) | Kb [13]: 5.8 nM | pKi (Prostacyclin receptor): < 6.30 | ED50 (Rattus norvegicus [14]): 5.1 mg/kg | clearance [15]: 16 mL/min | pKi (Thromboxane A2 receptor): < 6.30 | half-life [16]: 2 h | pKi [7]: < 6.30 | ED50 (Rattus norvegicus [8]): 5.8 mg/kg | pKi [9]: < 6.30

COc1ccc(Br)cc1S(=O)(=O)NC(=O)/C=C/c1ccccc1Cc1ccc2cc(OCc3ccccc3)ccc2c1
Ki [5]: 0.7 nM (antagonist) | Ki [1]: 0.9 nM (antagonist) | pKi [2]: < 4.00 | Ki [3]: 8000 nM (antagonist) | Activity (Rattus norvegicus [6]): 8 µM | pKi [4]: < 4.00 | Kb [13]: 0.7 nM | pKi (Prostacyclin receptor): < 6.30 | pKi (Thromboxane A2 receptor): < 6.30 | pKi [7]: < 6.30 | ED50 (Rattus norvegicus [8]): > 30 mg/kg | pKi [9]: < 6.30

COc1ccc(/C=C/Cc2ccccc2/C=C/C(=O)O)cc1
Ki [1]: 68 nM (antagonist) | pKi [2]: < 4.00 | Ki [3]: 6200 nM (antagonist) | Ki [4]: 2500 nM (antagonist)
